Reference: PMC3475218 (Theranostics, 2012)
Values joined by “and” are separate entries in the source; they are usually repeats but may differ in a detail not shown here. Identical values can stand only once.

What was measured:
[1] = Zeta potential measurement; format: physicochemical; conditions: ultrapure water, pH ~ 7.0, 5 mM gadolinium, 20°C, Zetasizer Nano ZS
Outline: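 Nanoparticles were suspended in ultrapure water at pH ~7.0 and 5 mM Gd and measured by electrophoretic light scattering (532 nm laser). Readings were taken 2.00 mm from the cell wall with an automatic attenuator at 20°C. Each sample ran 15 runs of 10 s, repeated three times.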

[2] = test system: recombinant chimeric neuropilin-1 (NRP-1) protein; assay: Competitive binding to recombinant NRP-1 protein; conditions: 5 ng/mL biotinylated VEGF165, 2 µg/mL heparin, 2 h room temperature; n=3
Outline: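 Plates coated overnight at room temperature with recombinant chimeric NRP-1 (2 µg/mL in PBS), washed with PBS/0.05% Tween 20, and blocked with PBS/0.5% BSA for 1 h at 37°C. Biotinylated VEGF165 (5 ng/mL, with 2 µg/mL heparin) was added with increasing test nanoparticle concentrations, Gd-matched control nanoparticles, or excess unlabelled VEGF165 (0.5 µg/mL). Streptavidin-HRP colorimetric read-out at 450 nm was expressed relative to the no-competitor control, in triplicate.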

[3] = test system: MDA-MB-231 cells; assay: Photodynamic activity; format: cell-based, human; conditions: for DL50 (50% cell growth inhibitory light dose): 652 nm, 24 h incubation, MTT 24 h post-irradiation, six replicates
[4] = test system: MDA-MB-231 cells; assay: Photo-induced cytotoxicity, real-time impedance-based cell analysis; parameters: species or system human; conditions: first 24 h post-exposure, before light irradiation; mean of six replicates
Outline: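 MDA-MB-231 cells were cultured in RPMI with 9% heat-inactivated FBS, penicillin/streptomycin and 2 mM L-glutamine at 37°C, 5% CO2. Cells were seeded at 10^4 per well on electrode plates, and impedance was read every 15 min. At 24 h, test nanoparticles were added at final photosensitizer concentrations of 0.05–10.00 µM, or Gd-matched control nanoparticles at 2.9–585.0 µM. Cells were kept in darkness for 24 h before washing, with six replicates. Cell index was calculated as background-subtracted impedance.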

[5] = test system: orthotopic U87 human glioblastoma (tumor tissue) in nude rats; assay: In vivo tumor MRI contrast enhancement kinetics; parameters: species or system rat; conditions: i.v., 25 µmol of Gd / 250 g
Outline: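 Male athymic nude rats (rnu/rnu) received 5.10^5 U87 cells in 5 μL HBSS stereotactically into the right striatum (0.5 mm anterior, 2.7 mm lateral to bregma) under i.p. ketamine/xylazine. About 20 days later, nanoparticles were given intravenously in 500 µL, diluted in 9‰ NaCl from an iso-osmolar 100 mM Gd stock at pH ~7.4. Tumor MRI signal was normalized to pre-injection and contralateral tissue, and its decline from peak was followed.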

[6] = UV/Vis absorption and fluorescence spectra; format: physicochemical; conditions: from UV/Vis calibration curve of free TPC
Outline: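 Absorption spectra were recorded by UV-visible spectrophotometry on ethanol suspensions of nanoparticles and free photosensitizer. Fluorescence spectra were acquired on a spectrofluorimeter with xenon lamp excitation and a thermostatted cell compartment at 25°C.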

[7] = test system: neuropilin-1 (NRP-1); conditions: receptor expressed in angiogenic vasculature; ref [19], [20], [22]; cited from earlier work

Substance	Zeta potential [1] [mV]	Binding to NRP-1 (qualitative) [2]	DL50 (50% cell growth inhibitory light dose) ([3]; 0.1 µM TPC)	DL50 (50% cell growth inhibitory light dose) ([3]; 1.0 µM TPC)	Photocytotoxic effectiveness, 1.0 µM vs 0.1 µM TPC ([3]; ratio of DL50 at 0.1 and 1.0 µM) [times]	Cell index before irradiation [4]	Rate of decrease of tumor MRI contrast ([5]; decrease from maximum peak)	Half-life in tumor tissue (T1/2) ([5]; semi-logarithmic presentation of MRI contrast enhancement decrease) [h]	TPC molecules per nanoparticle [6]	NRP-1 targeting (qualitative) [7]
H-ATWLPPR-OH [NP-TPC-ATWLPPR]	12.9±4	greatly displaced	9.16 J/cm^2 and 9.2 J/cm^2	2.80 J/cm^2 and 2.8 J/cm^2	3.3	no decrease in cell index values	-0.0072 .min^-1	1.604	~ 1.7 TPC molecules per nanoparticle	
H-ATWLPPR-OH [ATWLPPR]										selectively target NRP-1 receptor
